{"data": "Experimental data gathered from unrelated publications", "medium": "plasma", "note": "Protocols differ between the studies behind these lines."}
{"SMILES": "COc1ccc(Oc2cc(N(C)CCOc3ccc(CC4SC(=O)NC4=O)cc3)ncn2)cc1 (centres unmarked)", "species": "male human", "route": "oral", "dose": "0.5 mg", "setting": "multiple doses, once daily, steady state", "half-life [h]": 7.06}
{"SMILES": "CCOc1ccc(Cc2cc([C@@H]3O[C@H](CO)[C@@H](O)[C@H](O)[C@H]3O)ccc2Cl)cc1", "species": "human", "route": "oral", "dose": "10 mg", "setting": "multiple doses, steady state, healthy volunteers", "half-life [h]": 10.4}
{"SMILES": "Cn1cc(-c2ccc(S(=O)(=O)[C@@H]3C[C@@H](C(=O)NC4(C#N)CC4)N(C(=O)C4(C(F)(F)F)CC4)C3)c(C(F)(F)F)c2)cn1", "species": "human", "route": "oral", "dose": "100 mg", "setting": "single dose, fed, healthy volunteers", "half-life [h]": 8.8}
{"SMILES": "c1cnc2ccc(Nc3nc(NC4CC4)c4nc[nH]c4n3)cc2c1", "species": "human", "route": "oral", "dose": "100 mg/m²", "setting": "patients", "half-life [h]": 3.6}
{"SMILES": "CCOc1cc([C@@H](CS(C)(=O)=O)N2C(=O)c3cccc(NC(C)=O)c3C2=O)ccc1OC", "species": "male human", "route": "oral", "dose": "20 mg", "setting": "single dose, healthy volunteers", "half-life [h]": 7.6}
{"SMILES": "C[C@@H](c1ccc2nccn2c1)n1nnc2ncc(-c3cnn(C)c3)nc21", "species": "human", "route": "oral", "dose": "600 mg", "half-life [h]": 7.1}
{"SMILES": "COCCOc1cnc2ccn([C@H](C)c3nnc4c(F)cc(-c5cnn(C)c5)cn34)c(=O)c2c1", "species": "human", "route": "oral", "dose": "300 mg", "setting": "multiple doses, once daily, patients", "half-life [h]": 9.7}
{"SMILES": "Cc1cc(Nc2ncc(Cl)c(Nc3ccccc3S(=O)(=O)C(C)C)n2)c2c(c1C1CCN(C)CC1)C[C@@H](C)O2", "species": "human", "route": "oral", "dose": "160 mg", "setting": "single dose, fasted, healthy volunteers", "half-life [h]": 34.6}
{"SMILES": "O=C(Nc1c(Cl)cncc1Cl)c1ccc(OC(F)F)c(OCC2CC2)c1", "species": "human", "route": "oral", "dose": "0.5 mg", "setting": "single dose", "half-life [h]": 19.9}
{"SMILES": "COc1ccc([C@@H]2CN(C(=O)[C@@H](O)CO)C[C@@]2(C)[C@@H](C)O)cc1OC1CN(c2ccc(C)cn2)C1", "species": "human", "route": "oral", "dose": "10 mg", "setting": "single dose, healthy volunteers", "half-life [h]": 12.6}
{"SMILES": "CO[C@H]1CC[C@H](N2C(=O)CNc3ncc(-c4ccc(C(C)(C)O)nc4)nc32)CC1", "species": "human", "route": "oral", "dose": "7.5 mg", "setting": "patients", "half-life [h]": 7.68}
{"SMILES": "CCNCCCNC/C=C\\CNCCCNCC", "species": "human", "route": "intravenous", "dose": "100 mg", "setting": "patients, infusion", "half-life [h]": 0.19}
{"SMILES": "O=c1c(O)c(-c2ccc(O)c(O)c2)oc2cc(O)cc(O)c12", "species": "human", "route": "oral", "dose": "500 mg", "setting": "single dose, fasted, healthy volunteers", "half-life [h]": 6.26}
{"SMILES": "CO[C@H]1/C=C\\C=C(/C)C(=O)NC2=CC(=O)C(NCCN(C)C)=C(C[C@@H](C)C[C@H](OC)[C@H](O)[C@@H](C)/C=C(\\C)[C@@H]1OC(N)=O)C2=O", "species": "human", "route": "intravenous", "dose": "27 mg/m²", "setting": "patients, infusion", "half-life [h]": 22.5}
{"SMILES": "CO[C@@H]1[C@H](OC(=O)N2CC(CCN3CCOCC3)C2)CC[C@]2(CO2)[C@H]1[C@@]1(C)O[C@@H]1CC=C(C)C", "species": "human", "route": "subcutaneous", "dose": "0.2 mg", "setting": "single dose, healthy volunteers", "half-life [h]": 0.49}
{"SMILES": "C[C@@H](Nc1cc(F)cc(F)c1)c1cc(C(=O)N(C)C)cc2c(=O)cc(N3CCOCC3)oc12", "species": "human", "route": "oral", "dose": "60 mg", "setting": "patients", "half-life [h]": 5.2}
{"SMILES": "C#C[C@]1(COP(=O)(O)OP(=O)(O)OP(=O)(O)O)O[C@@H](n2cnc3c(N)nc(F)nc32)C[C@@H]1O", "species": "human", "route": "oral", "dose": "15 mg", "setting": "single dose", "half-life [h]": 161}
{"SMILES": "CC(=O)Oc1ccccc1C(=O)O", "species": "human", "route": "oral", "dose": "650 mg", "setting": "healthy volunteers", "half-life [h]": 0.53}
{"SMILES": "CC(C)(C)N/[N+]([O-])=N/OC1CCN(c2ccc(C#N)cn2)CC1", "species": "male human", "route": "oral", "setting": "single dose, healthy volunteers", "half-life [h]": "46 to 78"}
{"SMILES": "CC(C)[C@](O)(c1ccc2cc(OC(F)F)c(OC(F)F)cc2c1)c1c[nH]nn1", "species": "female human", "route": "oral", "dose": "600 mg", "setting": "single dose", "half-life [h]": 8.4}
{"SMILES": "CS(=O)(=O)CCC#N", "species": "human", "route": "oral", "dose": "100 mg", "setting": "multiple doses, once daily", "half-life [h]": 16}
{"SMILES": "COc1ccc(-n2nc(C(N)=O)c3c2C(=O)N(c2ccc(N4CCCCC4=O)cc2)CC3)cc1", "species": "human", "route": "oral", "dose": "10 mg", "setting": "single dose, healthy volunteers", "half-life [h]": 12.7}
{"SMILES": "CC(C)(O)c1ccccc1-c1ccc2[nH]c(/C=C/c3ccc(C(F)(F)F)cc3)nc2c1", "species": "male human", "route": "oral", "dose": "50 mg", "setting": "single dose, fasted, healthy volunteers", "half-life [h]": 68.6}
{"SMILES": "CC(C)n1cc(C#N)c2cc(-n3cc(C(=O)O)cn3)ccc21", "species": "human", "route": "oral", "dose": "50 mg", "setting": "single dose, fasted, healthy volunteers", "half-life [h]": 7.1}
{"SMILES": "CS(=O)(=O)n1cc2c(n1)CN([C@H]1CO[C@H](c3cc(F)ccc3F)[C@@H](N)C1)C2", "species": "male human", "route": "oral", "dose": "10 mg", "setting": "single dose, fasted", "half-life [h]": 49.9}
{"SMILES": "O=C(/C=C/c1cccc(S(=O)(=O)Nc2ccccc2)c1)NO", "species": "human", "route": "intravenous", "dose": "1900 mg/m²", "setting": "patients", "half-life [h]": 1.43}
{"SMILES": "Nc1cc(C(F)(F)F)c(-c2cc(N3CCOCC3)nc(N3CCOCC3)n2)cn1", "species": "human", "route": "oral", "dose": "100 mg/day", "setting": "patients", "half-life [h]": 30.6}
{"SMILES": "CC(C)(Sc1ccncc1-c1ccc(C#N)c2ccccc12)C(=O)O", "species": "male human", "route": "oral", "dose": "5 mg", "setting": "single dose, fed, healthy volunteers", "half-life [h]": 12.7}
{"SMILES": "NS(=O)(=O)NCCNc1nonc1C(=NO)Nc1ccc(F)c(Br)c1", "species": "human", "route": "oral", "dose": "300 mg", "setting": "multiple doses, twice daily, steady state, patients", "half-life [h]": 3.9}
{"SMILES": "Cc1nc(-c2cn3c(n2)-c2ccc(-c4cnn(C(C)(C)C(N)=O)c4)cc2OCC3)n(C(C)C)n1", "species": "human", "route": "oral", "dose": "2 mg", "setting": "patients", "half-life [h]": 28.1}
{"SMILES": "COc1ccc(-n2nc(C(N)=O)c3c2C(=O)N(c2ccc(N4CCCCC4=O)cc2)CC3)cc1", "species": "human", "route": "oral", "dose": "20 mg", "setting": "single dose, healthy volunteers", "half-life [h]": "~13"}
{"SMILES": "COc1cc(C(=O)NC2CCN(C)CC2)c(F)cc1Nc1ncc(C(F)(F)F)c(Oc2cccc3c2C(=O)N(C)C3)n1", "species": "human", "route": "oral", "dose": "10 mg", "setting": "multiple doses, once daily, patients", "half-life [h]": 25.8}
